Source: ChEMBL document CHEMBL2321713 (Bioorg Med Chem, 2013)

Key:
[1] = Elimination half life in rat liver microsomes by HPLC/MS analysis; type: ADME, Microsome; conditions: read-out: beta t1/2
In short: (§1)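 Rat or human liver microsomal incubations at 37 °C were analysed for percent parent remaining over incubation time. k is the slope of the linear regression of ln(% remaining) versus time, and t1/2 = 0.693/k. In vitro intrinsic clearance was derived from t1/2 and used to predict hepatic clearance.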

[2] = Elimination half life in human liver microsomes by HPLC/MS analysis; type: ADME, Microsome; conditions: read-out: beta t1/2; in short: as §1
[3] = Intrinsic clearance in rat liver microsomes after 30 mins by HPLC/MS analysis; type: ADME, Microsome; conditions: read-out: CLH; in short: as §1
[4] = Intrinsic clearance in human liver microsomes after 30 mins by HPLC/MS analysis; type: ADME, Microsome; conditions: read-out: CLH; in short: as §1
Liver microsomes [5] = assay: Drug metabolism in human liver microsomes assessed as C3-demethylation after 30 mins by LC-UV/MS analysis; type: ADME, Microsome; conditions: 0.5 h
In short: (§2)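 Rat or human liver microsomes (20 mg protein/ml suspension) were added to start reactions after test compound (1 mM stock) in 50 mM Tris-Cl pH 7.4 with MgCl2 was pre-incubated 30 min at 37 °C. Incubation ran 30 min at 37 °C, shaken in air. Reactions were quenched with ice-cold dichloromethane plus internal standards. Metabolites were separated on C18 (acetonitrile/water gradient 40→60%) and identified by positive-mode MS.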

Homo sapiens [6] = species on record: Homo sapiens; assay: Selectivity ratio of Ki for human MT1 receptor to Ki for human MT2 receptor
In short: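 Whole-cell competition binding on CHO cells stably expressing hMT1 or hMT2, 1.5×10^5 cells per tube. Incubated 60 min at 4 °C, then filtered through GF/C and counted. Means of duplicate experiments. Ratio is MT1 Ki/MT2 Ki.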

Liver microsomes [7] = assay: Drug metabolism in rat liver microsomes assessed as aromatic ring hydroxylation after 30 mins by LC-UV/MS analysis; type: ADME, Microsome; conditions: 0.5 h; in short: as §2
Liver microsomes [8] = assay: Drug metabolism in human liver microsomes assessed as aromatic ring hydroxylation after 30 mins by LC-UV/MS analysis; type: ADME, Microsome; conditions: 0.5 h; in short: as §2
Homo sapiens [9] = species on record: Homo sapiens; assay: Selectivity ratio of EC50 for human MT1 receptor to EC50 for human MT2 receptor
In short: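 Ca2+ mobilization (FLIPR) in CHO clonal lines stably co-expressing hMT1 or hMT2 with chimeric Gα16z25. Cells seeded a day before, loaded with 2 µM Fluo-4 in HBSS (pH 7.5) with 2.5 mM probenecid, 1 h, 37 °C. Fluorescence read 3 min after agonist addition, excitation 488 nm. […] Ratio is MT1 EC50/MT2 EC50.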

[10] = target: T1, Melatonin receptor type 1B (Homo sapiens, UniProt P49286); assay: Agonist activity at human MT2 receptor expressed in CHO cells coexpressing Galpha protein 16z25 assessed as increase in calcium mobilization measured for 3 mins by FLIPR assay; type: functional, cell-based
T1 sequence (P49286 whole entry): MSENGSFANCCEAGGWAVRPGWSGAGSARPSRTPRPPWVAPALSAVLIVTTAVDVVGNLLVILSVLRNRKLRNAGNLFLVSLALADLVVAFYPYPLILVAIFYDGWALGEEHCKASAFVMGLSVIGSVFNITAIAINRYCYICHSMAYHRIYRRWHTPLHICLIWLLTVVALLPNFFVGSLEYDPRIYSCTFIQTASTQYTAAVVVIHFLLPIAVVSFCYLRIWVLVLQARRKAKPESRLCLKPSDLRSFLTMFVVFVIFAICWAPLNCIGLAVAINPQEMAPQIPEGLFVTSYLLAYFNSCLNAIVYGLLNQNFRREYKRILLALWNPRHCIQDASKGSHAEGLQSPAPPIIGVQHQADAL
In short: (§3)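 CHO cells stably expressing human MT1 or MT2 with chimeric Gα16z25 were seeded in growth medium the day before. Fluorescence at 488 nm excitation was followed for 3 min after agonist addition.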

Liver microsomes [11] = assay: Drug metabolism in rat liver microsomes assessed as C3'-demethylation after 30 mins by LC-UV/MS analysis; type: ADME, Microsome; conditions: 0.5 h; in short: as §2
[12] = target: T2, Melatonin receptor type 1A (Homo sapiens, UniProt P48039); assay: Displacement of [3H]melatonin from human MT1 receptor expressed in CHO cells after 60 mins by microbeta scintillation method; type: cell-based
[13] = target: T1, Melatonin receptor type 1B; assay: Displacement of [3H]melatonin from human MT2 receptor expressed in CHO cells after 60 mins by microbeta scintillation method; type: cell-based
Liver microsomes [14] = assay: Drug metabolism in rat liver microsomes assessed as C3-demethylation after 30 mins by LC-UV/MS analysis; type: ADME, Microsome; conditions: 0.5 h; in short: as §2
Liver microsomes [15] = assay: Drug metabolism in human liver microsomes assessed as C3'-demethylation after 30 mins by LC-UV/MS analysis; type: ADME, Microsome; conditions: 0.5 h; in short: as §2
[16] = target: T2, Melatonin receptor type 1A; assay: Agonist activity at human MT1 receptor expressed in CHO cells coexpressing Galpha protein 16z25 assessed as increase in calcium mobilization measured for 3 mins by FLIPR assay; type: functional, cell-based; in short: as §3

T2 sequence (P48039 whole entry): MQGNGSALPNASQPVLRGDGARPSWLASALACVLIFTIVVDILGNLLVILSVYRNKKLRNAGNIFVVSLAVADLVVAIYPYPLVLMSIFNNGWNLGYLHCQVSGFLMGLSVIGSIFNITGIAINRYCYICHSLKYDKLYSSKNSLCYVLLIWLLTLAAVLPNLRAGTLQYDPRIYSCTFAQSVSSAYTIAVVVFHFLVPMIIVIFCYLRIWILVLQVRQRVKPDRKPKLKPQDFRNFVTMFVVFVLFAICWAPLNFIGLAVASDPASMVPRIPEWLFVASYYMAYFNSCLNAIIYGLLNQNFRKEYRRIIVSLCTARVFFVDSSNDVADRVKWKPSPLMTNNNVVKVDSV

| half-life [1] | half-life [2] | CLint scaled [3] | CLint scaled [4] | Drug metabolism (Liver microsomes [5]) | Ratio Ki (Homo sapiens [6]) | Drug metabolism (Liver microsomes [7]) | Drug metabolism (Liver microsomes [8]) | Ratio EC50 (Homo sapiens [9]) | EC50 [10] | Drug metabolism (Liver microsomes [11]) | Ki [12] | Ki [13] | Drug metabolism (Liver microsomes [14]) | Drug metabolism (Liver microsomes [15]) | EC50 [16] | SMILES |
| --- | --- | --- | --- | --- | --- | --- | --- | --- | --- | --- | --- | --- | --- | --- | --- | --- |
| 75.3 min | 73.2 min | 33.1 mL/min/kg | 25.5 mL/min/kg | – | – | – | – | – | – | – | – | – | – | – | – | COc1ccc2[nH]cc(CCNC(C)=O)c2c1 [MELATONIN] |
| 8.6 min | 6 min | 290 mL/min/kg | 312 mL/min/kg | Active | 12 | Active | Active | 171 | 0.24 nM | Active | 39.5 nM | 3.39 nM | Active | Active | 41.6 nM | CCC(=O)NCCCc1cc(OC)ccc1Cc1cccc(OC)c1 |
| 7.5 min | 5.3 min | 333 mL/min/kg | 353 mL/min/kg | Active | 96 | Active | Active | 14 | 0.2 nM | Active | 32.7 nM | 0.339 nM | Active | Active | 2.94 nM | CCC(=O)NCCCc1cc(OC)ccc1-c1cccc(OC)c1 |
| 21.7 min | 18.3 min | 115 mL/min/kg | 102 mL/min/kg | Active | 527 | Active | Active | 77 | 0.11 nM | Active | 38.2 nM | 0.073 nM | Active | Active | 8.38 nM | CCC(=O)NCCCc1cc(OC)ccc1C#Cc1cccc(OC)c1 |
| 9.5 min | 5.5 min | 262 mL/min/kg | 340 mL/min/kg | – | 417 | – | – | 181 | 0.05 nM | – | 121 nM | 0.291 nM | – | – | 9.03 nM | CCC(=O)NCCCc1cc(OC)ccc1OCc1cccc(OC)c1 |
| 8.3 min | 5.1 min | 301 mL/min/kg | 367 mL/min/kg | Active | 40 | Active | Active | 679 | 0.024 nM | Active | 22.2 nM | 0.55 nM | Active | Active | 16.3 nM | CCC(=O)NCCCc1cc(OC)ccc1CCc1cccc(OC)c1 |
